Broadly, the IC50 is the midpoint of a concentration-inhibition curve.

This passage reports inhibition, IC50 and Activity results from ChEMBL document CHEMBL4229473, “Discovery of novel leucyladenylate sulfamate surrogates as leucyl-tRNA synthetase (LRS)-targeted mammalian target of rapamycin complex 1 (mTORC1) inhibitors” (Bioorg Med Chem, 2018).

Active and inactive are the calls of the source. No cut-off for these calls is given here.

The target in test [1] is Leucine--tRNA ligase, cytoplasmic (Homo sapiens) (UniProt Q9P2J5). Kind of test: Inhibition of LRS-mediated mTORC1 activation in HEK293 cells assessed as decrease in leucine-induced S6K phosphorylation at T389 treated prior to leucine induction measured after 10 mins by Western blot method. Type of test: cell-based. Put shortly:
(§1)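 Dose-dependent series in HEK293 cells. Compounds were given as pretreatment at several concentrations, then leucine was added for 10 min to activate mTORC1. Western blots were probed for phospho-S6K, S6K, LRS, mTOR and phospho-mTOR.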
(In general: In western blotting, separated proteins are transferred to a membrane and probed.)

The next test concerns MRC5. Kind of test: Cytotoxicity against human MRC5 cells assessed as growth inhibition after 72 hrs by SRB assay. Conditions: MRC5, 72 h. Type of test: cell-based. Put shortly: (§2)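 Growth-inhibition IC50 values in a panel of cancer lines: A549 (lung), HCT116 (colon), K562 (leukemia), MDA-MB-231 (breast), SK-Hep-1 (liver) and SNU638 (stomach), plus MRC5 (described as normal lung epithelial cells). Etoposide was run in parallel as the positive control.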
In general terms: Sulforhodamine B stains cellular protein and so reports cell mass.

The next test deals with MDA-MB-231. Kind of test: Cytotoxicity against human MDA-MB-231 cells assessed as growth inhibition after 72 hrs by SRB assay. Conditions: MDA-MB-231, 72 h. Type of test: functional, cell-based. A digest of the protocol:
as §2

Test [2] has as its target Serine/threonine-protein kinase mTOR (Homo sapiens) (UniProt P42345). Nature of the test: Inhibition of mTOR phosphorylation in HEK293 cells at 20 to 200 uM treated prior to leucine addition measured after 10 mins by Western blot method. It counts as cell-based. A digest of the protocol:
as §1

The subject of the next test is HCT-116. Kind of test: Cytotoxicity against human HCT116 cells assessed as growth inhibition after 72 hrs by SRB assay. Conditions: HCT-116, 72 h. Type of test: functional, cell-based. A digest of the protocol: as §2
In test [3] the test system is HEK293. Kind of test: Effect on S6K expression in HEK293 cells at 20 to 200 uM treated prior to leucine addition measured after 10 mins by Western blot method. Type of test: functional, cell-based. Conditions: Homo sapiens. A digest of the protocol: as §1
The next test relates to K562. Nature of the test: Cytotoxicity against human K562 cells assessed as growth inhibition after 72 hrs by SRB assay. Type of test: functional, cell-based. Conditions: K562, 72 h. A digest of the protocol:
as §2

In test [4] the target is Leucine--tRNA ligase, cytoplasmic (Homo sapiens) (UniProt Q9P2J5). Kind of test: Inhibition of LRS aminooleucylation in HEK293 cells assessed as residual activity. Type of test: cell-based.
The target is the same in test [5]. Nature of the test: Inhibition of LRS-mediated mTORC1 activation in HEK293 cells assessed as decrease in leucine-induced S6K phosphorylation at T389 at 200 uM treated prior to leucine induction measured after 10 mins by Western blot method. It counts as cell-based. Put shortly:
(§3)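 HEK293 cells were pretreated at one fixed level: test agents at 200 μM, rapamycin at 100 nM or leucinol at 800 μM. mTORC1 was then activated by adding leucine for 10 min. Lysates were Western blotted for phospho-S6K, total S6K, LRS, mTOR and phospho-mTOR.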

Another test has as its system A549. Nature of the test: Cytotoxicity against human A549 cells assessed as growth inhibition after 72 hrs by SRB assay. Type of test: functional, cell-based. As to conditions: A549, 72 h. A digest of the protocol: as §2
In test [6] the test system is HEK293. Kind of test: Effect on mTOR expression in HEK293 cells at 20 to 200 uM treated prior to leucine addition measured after 10 mins by Western blot method. It counts as functional, cell-based. As to conditions: Homo sapiens. Put shortly:
as §1

Test [7] has as its system HEK293. Kind of test: Effect on LRS expression in HEK293 cells at 20 to 200 uM treated prior to leucine addition measured after 10 mins by Western blot method. As to conditions: Homo sapiens. Type of test: functional, cell-based. Put shortly:
as §1

The next test deals with SNU-638. Nature of the test: Cytotoxicity against human SNU638 cells assessed as growth inhibition after 72 hrs by SRB assay. It counts as functional, cell-based. Conditions: SNU-638, 72 h. Put shortly:
as §2

Another test concerns SK-HEP1. Kind of test: Cytotoxicity against human SKHEP1 cells assessed as growth inhibition after 72 hrs by SRB assay. Type of test: functional, cell-based. As to conditions: SK-HEP1, 72 h. Put shortly: as §2
The target in test [8] is Leucine--tRNA ligase, cytoplasmic (Homo sapiens) (UniProt Q9P2J5). Kind of test: Inhibition of LRS-mediated mTORC1 activation in HEK293 cells assessed as decrease in leucine-induced S6K phosphorylation at T389 at 100 nM treated prior to leucine induction measured after 10 mins by Western blot method. It counts as cell-based. A digest of the protocol:
as §3

For test [9], the target named is Serine/threonine-protein kinase mTOR (Homo sapiens) (UniProt P42345). Kind of test: Inhibition of mTOR phosphorylation in HEK293 cells at 200 uM treated prior to leucine addition measured after 10 mins by Western blot method. It counts as cell-based. Put shortly: as §3
The test system of test [10] is HEK293. Kind of test: Effect on LRS expression in HEK293 cells at 200 uM treated prior to leucine addition measured after 10 mins by Western blot method. Conditions: Homo sapiens. Type of test: functional, cell-based. A digest of the protocol: as §3
Test [11] concerns HEK293. Kind of test: Effect on mTOR expression in HEK293 cells at 200 uM treated prior to leucine addition measured after 10 mins by Western blot method. It counts as functional, cell-based. Conditions: Homo sapiens. A digest of the protocol: as §3
The test system of test [12] is HEK293. Kind of test: Effect on S6K expression in HEK293 cells at 200 uM treated prior to leucine addition measured after 10 mins by Western blot method. Type of test: functional, cell-based. As to conditions: Homo sapiens. A digest of the protocol:
as §3

The target of test [13] is Leucine--tRNA ligase, cytoplasmic (Homo sapiens) (UniProt Q9P2J5). Nature of the test: Inhibition of LRS-mediated mTORC1 activation in HEK293 cells assessed as decrease in leucine-induced S6K phosphorylation at T389 at 800 uM treated prior to leucine induction measured after 10 mins by Western blot method. It counts as cell-based. Put shortly:
as §3

The target is the same in test [14]. Kind of test: Inhibition of LRS-mediated mTORC1 activation in HEK293 cells assessed as decrease in leucine-induced S6K phosphorylation at T389 at 100 uM treated prior to leucine induction measured after 10 mins by Western blot method. It counts as cell-based. A digest of the protocol:
as §1

Leucine--tRNA ligase, cytoplasmic (Homo sapiens), sequence (Q9P2J5 whole entry, looked up): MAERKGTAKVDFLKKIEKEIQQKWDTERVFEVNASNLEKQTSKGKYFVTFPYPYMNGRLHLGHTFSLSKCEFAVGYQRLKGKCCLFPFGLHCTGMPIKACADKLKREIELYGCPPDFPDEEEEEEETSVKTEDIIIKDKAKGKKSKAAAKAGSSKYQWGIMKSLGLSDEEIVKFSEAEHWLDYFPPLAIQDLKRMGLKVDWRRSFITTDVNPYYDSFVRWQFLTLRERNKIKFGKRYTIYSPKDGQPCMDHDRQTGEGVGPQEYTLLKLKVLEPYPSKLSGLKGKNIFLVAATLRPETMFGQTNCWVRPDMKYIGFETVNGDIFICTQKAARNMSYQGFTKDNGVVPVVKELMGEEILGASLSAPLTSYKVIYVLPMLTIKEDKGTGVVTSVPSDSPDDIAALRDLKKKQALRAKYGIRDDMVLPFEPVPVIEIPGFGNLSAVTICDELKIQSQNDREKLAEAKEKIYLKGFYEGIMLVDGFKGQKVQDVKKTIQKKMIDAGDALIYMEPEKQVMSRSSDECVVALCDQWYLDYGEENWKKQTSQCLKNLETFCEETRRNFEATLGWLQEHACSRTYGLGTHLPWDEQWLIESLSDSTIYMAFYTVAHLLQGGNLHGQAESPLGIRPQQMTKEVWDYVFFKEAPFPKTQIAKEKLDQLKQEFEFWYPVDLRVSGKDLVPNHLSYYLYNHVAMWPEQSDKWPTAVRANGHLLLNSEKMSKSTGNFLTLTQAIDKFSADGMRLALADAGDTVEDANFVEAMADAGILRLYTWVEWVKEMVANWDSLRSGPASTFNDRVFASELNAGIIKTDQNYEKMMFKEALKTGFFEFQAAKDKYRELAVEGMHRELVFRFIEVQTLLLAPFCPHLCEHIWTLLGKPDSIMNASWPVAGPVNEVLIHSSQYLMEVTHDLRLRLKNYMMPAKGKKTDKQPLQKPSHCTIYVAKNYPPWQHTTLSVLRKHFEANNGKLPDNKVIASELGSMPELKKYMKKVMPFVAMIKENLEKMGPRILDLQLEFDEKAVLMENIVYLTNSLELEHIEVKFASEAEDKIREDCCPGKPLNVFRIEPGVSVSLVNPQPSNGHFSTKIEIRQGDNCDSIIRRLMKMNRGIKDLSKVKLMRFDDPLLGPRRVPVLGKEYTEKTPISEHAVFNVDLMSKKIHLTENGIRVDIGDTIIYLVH

`COc1cc2ncnc(Nc3ccc(F)c(Cl)c3)c2cc1OS(=O)(=O)NC(=O)[C@@H](O)CC(C)C`: the inhibition result in [1] was “Dose-dependent effect”. The IC50 with MRC5 turned out to be 18.8 µM; with MDA-MB-231 it was 6.23 µM; in the test on HCT-116, 4.04 µM; with K562, 4.1 µM; in the test with A549 it was 4.38 µM; with SNU-638, 4.94 µM. The IC50 in the test with SK-HEP1 is 3.3 µM. Moreover, in [2], the inhibition result was “inactive”. Further, the outcome with HEK293 [3], in the test with HEK293 [6] and with HEK293 [7] was inactive. In [4], the Activity was above 70%. The inhibition result in test [5] is “Active”.

`CO[C@H]1C[C@@H]2CC[C@@H](C)[C@@](O)(O2)C(=O)C(=O)N2CCCC[C@H]2C(=O)O[C@H]([C@H](C)C[C@@H]2CC[C@@H](O)[C@H](OC)C2)CC(=O)[C@H](C)/C=C(\C)[C@@H](O)[C@@H](OC)C(=O)[C@H](C)C[C@H](C)/C=C/C=C/C=C/1C`: the inhibition result in test [8] was “Active”.

In the case of `COc1cc2ncnc(Nc3ccc(F)c(Cl)c3)c2cc1OCCOC(=O)[C@@H](O)CC(C)C`, the inhibition result in [1] is “Dose-dependent effect”. Further, the IC50 in the test on MRC5 was determined as 1.12 µM; with MDA-MB-231, 2.05 µM; with HCT-116 it was 3.12 µM; in the test on K562, 3.89 µM; in the test on A549 it was 3.16 µM; in the test on SNU-638 it was 3.41 µM. Moreover, the IC50 with SK-HEP1 amounted to 1.39 µM. For the same molecule, the inhibition result in test [2] was “inactive”. Moreover, the result in the test on HEK293 [3], in the test on HEK293 [6] and in the test on HEK293 [7] was inactive. For the same molecule, in test [4], the Activity was above 70%.

Turning to `COc1cc2ncnc(Nc3ccc(F)c(Cl)c3)c2cc1OCCOS(=O)(=O)NC(=O)[C@@H](O)CC(C)C`, the inhibition entry in test [9] and in test [5] was “inactive” each time. The outcome in the test on HEK293 [10], in the test on HEK293 [11] and in the test on HEK293 [12] was inactive.

With `COc1cc2ncnc(Nc3ccc(F)c(Cl)c3)c2cc1OCCOS(=O)(=O)NC(=O)[C@@H](N)CC(C)C`, the inhibition result in test [9] and in [5] was “inactive” throughout. For the same molecule, the result in the test on HEK293 [10], in the test on HEK293 [11] and in the test on HEK293 [12] was inactive.

Regarding `COc1cc2ncnc(Nc3ccc(F)c(Cl)c3)c2cc1OCCNC(=O)[C@@H](O)CC(C)C`, the inhibition result in test [9] is “inactive”. The result with HEK293 [10], in the test on HEK293 [11] and with HEK293 [12] was inactive. For the same molecule, in [5], the inhibition result was “Active”.

Regarding `COc1cc2ncnc(Nc3ccc(F)c(Cl)c3)c2cc1OC(=O)[C@@H](O)CC(C)C`, the inhibition result in test [9] and in test [5] was “inactive” in each case. In addition, the outcome in the test on HEK293 [10], with HEK293 [11] and in the test on HEK293 [12] was inactive.

Turning to `CC(C)C[C@H](N)CO`, the inhibition entry in [13] is “Active”.

Consider `COc1cc2ncnc(Nc3ccc(F)c(Cl)c3)c2cc1OCCNC(=O)[C@@H](N)CC(C)C`, for which the IC50 with MRC5 is above 20 µM; with MDA-MB-231, 4.59 µM; in the test with HCT-116, 4.24 µM; with K562, 3.83 µM; in the test on A549 it was 2.79 µM; with SNU-638 it was 2.97 µM. The half-maximal inhibitory concentration (IC50) in the test on SK-HEP1 stood at 2.21 µM. In addition, the inhibition entry in test [2] and in test [14] was “inactive” throughout. Besides, the outcome in the test on HEK293 [3], in the test with HEK293 [6] and in the test on HEK293 [7] was inactive. In test [4], the Activity was above 70%. Further, the inhibition result in test [5] is “Active”.

In the case of `COc1cc2ncnc(Nc3ccc(F)c(Cl)c3)c2cc1OS(=O)(=O)NC(=O)[C@@H](N)CC(C)C`, the inhibition result in [9] is “inactive”. Besides, the outcome in the test with HEK293 [10], with HEK293 [11] and in the test with HEK293 [12] was inactive. For the same molecule, the inhibition result in [5] is “Active”.

Take `COc1cc2ncnc(Nc3ccc(F)c(Cl)c3)c2cc1OCCOC(=O)[C@@H](N)CC(C)C`: the IC50 came to 1.87 µM in the test on MRC5; 3.65 µM in the test with MDA-MB-231; 3.97 µM in the test with HCT-116; 4.01 µM in the test with K562; 3.59 µM in the test with A549; 3.86 µM with SNU-638. Further, the 50% inhibitory concentration (IC50) in the test on SK-HEP1 amounted to 1.94 µM. The inhibition entry in [2] is “inactive”. The outcome in the test with HEK293 [3], with HEK293 [6] and in the test with HEK293 [7] was inactive. For the same molecule, the inhibition result in [14] and in [5] was “Active” throughout.

`COc1cc2ncnc(Nc3ccc(F)c(Cl)c3)c2cc1OC(=O)[C@@H](N)CC(C)C`: the inhibition result in test [9] and in test [5] was “inactive” in each case. Besides, the outcome in the test with HEK293 [10], in the test on HEK293 [11] and with HEK293 [12] was inactive.
